Measurements of several laboratories.
FLT4: Vascular endothelial growth factor receptor 3 (FLT4, Homo sapiens, UniProt P35916)
SIRT6: NAD-dependent protein deacylase sirtuin-6 (SIRT6, Homo sapiens, UniProt Q8N6T7)
MAPK10: Mitogen-activated protein kinase 10 (MAPK10, Homo sapiens, UniProt P53779)
ALK: ALK tyrosine kinase receptor (ALK, Homo sapiens, UniProt Q9UM73)
CTSB: Cathepsin B (CTSB, Homo sapiens, UniProt P07858)
FASN: Fatty acid synthase (FASN, Gallus gallus, UniProt P12276)
CCR2: C-C chemokine receptor type 2 (CCR2, Homo sapiens, UniProt P41597)

| SMILES | target | read-out | mode | method | cells | setting | IC50 |
| --- | --- | --- | --- | --- | --- | --- | --- |
| CNC(=O)c1cc2c(Oc3ccc(NC(=O)C4(C(=O)Nc5ccc(F)cc5)CC4)cc3)ccnc2cc1OC | FLT4 | enzyme activity | inhibitor | radiometric |  |  | 0.006 µM |
| COc1cccc(Sc2ccc(CONC(=O)c3ccc(C(N)=O)cc3)cc2C(F)(F)F)c1 | SIRT6 | enzyme activity | inhibitor | fluorescence |  |  | 1.12 µM |
| COc1ccc2c(Oc3ccc4c(C(=O)Nc5ccccc5N)cccc4c3)ccnc2c1 | MAPK10 | enzyme activity | inhibitor |  |  |  | > 0.5 µM |
| CC(C)c1ccc(NC(=O)CCc2nc(O)c3c4c(sc3n2)CCC4)cc1 | Pantothenate kinase 1 (Homo sapiens, UniProt Q8TE04) | enzyme activity | inhibitor | ATP luminescence |  |  | 0.02 µM |
| Cc1cc(-c2cccc(C(C)(C)C)c2)[nH]n1 | ALK | enzyme activity | inhibitor | TR-FRET |  |  | 270 µM |
| COc1cc(NCC(=O)Nn2c(C)nc3ccc(Cl)cc3c2=O)cc(OC)c1OC | CTSB | enzyme activity | inhibitor |  |  |  | 70.5 µM |
| Nc1nonc1-n1cc(C(=O)N/N=C/c2ccc(O)c(O)c2O)nn1 | SIRT6 | enzyme activity | inhibitor | fluorescence |  |  | 26 µM |
| c1ccc(-c2ccc(-c3cnc4[nH]c5ccccc5c4c3)cc2)cc1 | ALK | enzyme activity | inhibitor | ELISA |  |  | > 10 µM |
| Cc1cc(-c2cccc(F)c2)n[nH]1 | ALK | enzyme activity | inhibitor | TR-FRET |  |  | 240 µM |
| COc1ccc(CONC(=O)c2ccc(C(N)=O)cc2)cc1 | SIRT6 | enzyme activity | inhibitor | fluorescence |  |  | 7.49 µM |
| Cc1cnc(-c2ccc(-c3ccc(NC(=O)Nc4c(F)cc(F)cc4F)cc3F)c3c2C(=O)NC3)[nH]1 | Mitogen-activated protein kinase kinase kinase kinase 1 (MAP4K1, Homo sapiens, UniProt Q92918) | enzyme activity | inhibitor |  |  |  | 0.0115 µM |
| NC(=O)c1ccc(C(=O)NOCc2ccc(Sc3ccccc3)cc2)cc1 | SIRT6 | enzyme activity | inhibitor | fluorescence |  |  | 1.78 µM |
| O=C(O)CC(=O)C(=O)O | LDHA (Oryctolagus cuniculus, UniProt P13491) | enzyme activity | inhibitor |  |  |  | 3320 µM |
| COc1cc(C[C@H]2C(=O)OC[C@@H]2Cc2ccc(OC)c(OC)c2)ccc1O | Dual specificity calcium/calmodulin-dependent 3',5'-cyclic nucleotide phosphodiesterase 1A (PDE1A, Homo sapiens, UniProt P54750) | enzyme activity | inhibitor |  |  |  | > 20 µM |
| COC(=O)[C@@]1(c2ccc(F)cc2F)C[C@@H]1Oc1ccc(C#N)cc1-c1cc(C)[nH]n1 (racemic) | ALK | enzyme activity | inhibitor | TR-FRET |  |  | 0.041 µM |
| COc1cc(O)c(CC=C(C)C)c2c1C(=O)CC(c1ccc(O)cc1)O2 (stereo not drawn) | FASN | enzyme activity | inhibitor | radiometric |  |  | > 100 µM |
| CN(Cc1ccc(NC(=O)C2=Cc3cc(-c4ccc(OCCCCCO)cc4)ccc3CCC2)cc1)C1CCOCC1 | CCR2 | ligand displacement |  | radioligand |  | cell membranes | 0.326 µM |
| COc1cc(/C=N/n2c(C)nc3ccc(Br)cc3c2=O)ccc1O | CTSB | enzyme activity | inhibitor |  |  |  | 33.5 µM |
| Cc1cc(-c2cc(C#N)ccc2O[C@@H]2C[C@]2(CN(C)C)c2ccc(F)cc2F)n[nH]1 (racemic) | ALK | enzyme activity | inhibitor | TR-FRET |  |  | 0.11 µM |
| CN(C(=O)n1cnc(-c2ccc[n+]([O-])c2)c1)C1CCCCC1 | Multidrug and toxin extrusion protein 1 (SLC47A1, Homo sapiens, UniProt Q96FL8) | transporter uptake | inhibitor |  | MDCK-II |  | > 33.3 µM |

| SMILES | target | read-out | mode | method | cells | setting | IC50 |
| --- | --- | --- | --- | --- | --- | --- | --- |
| CCn1ncc2c1-c1cnc(N)c(c1)O[C@H](C)c1cc(F)ccc1-c1nn(C)nc1C2 | Angiopoietin-1 receptor (TEK, Homo sapiens, UniProt Q02763) | enzyme activity | inhibitor | radiometric |  |  | 0.28 µM |
| Nc1ncc2c(n1)-c1c([nH]c3ccc(-c4ccc(F)cc4)cc13)CCC2 | Myosin light chain kinase family member 4 (MYLK4, Homo sapiens, UniProt Q86YV6) | enzyme activity | inhibitor | radiometric |  |  | 0.035 µM |
| Cc1cc(-c2ccccc2)n[nH]1 | ALK | enzyme activity | inhibitor | TR-FRET |  |  | > 300 µM |
| NC(=O)c1ccc(C(=O)NOCc2ccc(C(F)(F)F)cc2)cc1 | SIRT6 | enzyme activity | inhibitor | fluorescence |  |  | 3.13 µM |
| CN(Cc1ccc(NC(=O)C2=Cc3cc(-c4ccc(OCCCO)cc4)ccc3CCC2)cc1)C1CCOCC1 | C-C chemokine receptor type 5 (CCR5, Homo sapiens, UniProt P51681) | ligand displacement |  | radioligand |  | cell membranes | 0.97 µM |
| C=C(C)[C@H](CC=C(C)C)Cc1c(O)cc(O)c2c1O[C@H](c1ccc(O)cc1O)CC2=O | FASN | enzyme activity | inhibitor | radiometric |  |  | 6.7 µM |
| CN(Cc1ccc(NC(=O)C2=Cc3cc(-c4ccc(OCCCF)cc4)ccc3CCC2)cc1)C1CCOCC1 | CCR2 | ligand displacement |  | radioligand |  | cell membranes | 0.118 µM |
| COC(=O)c1ccc(C(=O)NOCc2ccccc2)cc1 | SIRT6 | enzyme activity | inhibitor | fluorescence |  |  | 89.7 µM |
| COc1ccc(-c2ccc3[nH]c4ncc(C=Cc5ccccc5)cc4c3c2)cc1 | ALK | enzyme activity | inhibitor | ELISA |  |  | 1.2 µM |
| N[C@@H](CC(=O)N1CCN(C(c2ccc(F)cc2)c2ccc(F)cc2)CC1)C(=O)N1Cc2ccccc2C1 | Dipeptidyl peptidase 9 (DPP9, Homo sapiens, UniProt Q86TI2) | enzyme activity | inhibitor |  |  |  | 0.322 µM |
| CCc1nc[nH]c1-c1ccnc(Nc2ccc(N3CCOCC3)cc2)c1 | MAPK10 | enzyme activity | inhibitor | ELISA |  |  | 1.2 µM |
| CC(C)C[C@H](NC(=O)[C@H](CC(N)=O)NC(=O)[C@@H](N)CC(C)C)C(=O)NCC(=O)NCCCCNC(=O)c1ccc(-c2n[nH]c3ccccc23)cc1 | MAPK10 | enzyme activity | inhibitor |  |  |  | 0.157 µM |
| COc1ccccc1CONC(=O)c1ccc(C(N)=O)cc1 | SIRT6 | enzyme activity | inhibitor | fluorescence |  |  | 61.7 µM |
| Cc1ccc(C(=O)Nc2ccc(Oc3cc4cnn(C)c4cc3-c3cn[nH]c3)c(F)c2)c(=O)n1-c1ccc(F)cc1 | FLT4 | enzyme activity | inhibitor | radiometric |  |  | 0.023 µM |
| NC(=S)c1ccc(C(=O)NOCc2ccc(C(F)(F)F)cc2)cc1 | SIRT6 | enzyme activity | inhibitor | fluorescence |  |  | 2.03 µM |
| CC(C)C[C@H](NC(=O)[C@H]1O[C@@H]1C(=O)O)C(=O)NCCCCN=C(N)N | CTSB | enzyme activity | inhibitor |  |  |  | 0.00315 µM |
| CN[C@H]1CC[C@@H](c2ccc(Cl)c(Cl)c2)c2ccccc21 | Receptor-type tyrosine-protein phosphatase C (PTPRC, Homo sapiens, UniProt P08575) | enzyme activity | inhibitor | fluorescence |  |  | 80 µM |
| Nc1nonc1-n1cc(C(=O)N/N=C/c2ccco2)nn1 | SIRT6 | enzyme activity | inhibitor | fluorescence |  |  | 14 µM |
| NC(=O)c1ccc(C(=O)NOCc2ccc(Oc3ccccc3)cc2)cc1 | SIRT6 | enzyme activity | inhibitor | fluorescence |  |  | 1.91 µM |
